Experimental findings from ChEMBL document CHEMBL4513216, “Probing the Open Global Health Chemical Diversity Library for Multistage-Active Starting Points for Next-Generation Antimalarials” (ACS Infect Dis, 2020) are described below.

This series is described as follows: Toxicity liver stage against HepG2, at 10uM. The format is cell-based. The arrangement: test concentration 10 uM, cell line HepG2-A16-CD81EGFP. The settings on record: human, HepG2-A16-CD81EGFP cells; read-out: INHIBITION
The method, boiled down:
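Uninfected HepG2-A16-CD81EGFP cells, 3 × 10^3 per well, 1536-well, plated on prespotted compound at 10 μM final, parasite-free screening media added to match infected plates; puromycin 10 μM positive, DMSO 0.5% negative; run in parallel with 48 h PbLuc assay at 37 °C, 5% CO2; viability by CellTiter-Glo luminescence, normalized to controls.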
Turning to `OC(COc1ccccc1)CN1CCN(c2nccs2)CC1` (stereo unspecified), the cytotoxicity at 10 µM was 13.1%.

Regarding `O=C([C@@H]1CC[C@@H]2[C@@H](CCN2Cc2ccoc2)O1)N1CCCC1`, the cytotoxicity at 10 µM is -10.2%.

With `CCS(=O)(=O)N1CCC2(CC1)CC(CC(=O)NC1CC1)c1ccccc12` (stereo unspecified), the cytotoxicity at 10 µM was -1.72%.

For the compound `CCOC(=O)c1nc(CN2CCN(C(=O)NC3CCCCC3)CC2)cs1`, the cytotoxicity at 10 µM was -3.47%.

Take `Cc1ccc2nc(C3CCN(CC(C)C)CC3)nc(O)c2c1`: the cytotoxicity at 10 µM is 7.69%.

For `CCc1nsc(N2CCCN(C(=O)c3ccc(OC)cc3)CC2)n1`, the cytotoxicity at 10 µM was found to be 4.05%.

As for `O=C1N(CCCc2ccccc2)CCCC1(O)CN1CCC(CO)CC1` (stereo unspecified), the cytotoxicity at 10 µM is -10.5%.

`CS(=O)(=O)N[C@@H]1CCN(Cc2cccnc2)[C@H]1Cc1cccnc1`: the cytotoxicity at 10 µM was -70.2%.

As for `CC(=O)N(C)c1nc(Cn2nnnc2C(C)C)cs1`, the cytotoxicity at 10 µM was -2.01%.

As to `CCn1nc(C(=O)N2CCCC2c2noc(C)n2)ccc1=O` (stereo unspecified), the cytotoxicity at 10 µM turned out to be 4.99%.

On to `Cc1cnn(CCNCC(=O)N(C)C(C)c2ccccc2)c1` (stereo unspecified), for which the cytotoxicity at 10 µM amounted to 8.83%.

On to `CCN1C[C@@H]2[C@@H](OC)CCN(C(=O)c3cc(C)nn3CC)[C@@H]2C1`, for which the cytotoxicity at 10 µM is -118%.

Turning to `Cc1ccc2c(c1)N(C(=O)C1CCCOC1)CCC2` (stereo unspecified), the cytotoxicity at 10 µM worked out at 5%.

For `Cc1cc(C)n(CC2CN(c3cnc4ccccc4n3)CCO2)n1` (stereo unspecified), the cytotoxicity at 10 µM is -2.42%.

Take `Cc1nn(CC(=O)O)c(C)c1NS(=O)(=O)c1cccc2ccccc12`: the cytotoxicity at 10 µM was -8.52%.

For `Cn1c(=O)[nH]c(=O)c2c1nc1n2CC(c2ccc(Br)cc2)O1` (stereo unspecified), the cytotoxicity at 10 µM is -1.41%.

Regarding `NC(=O)C1CCN(C(=O)c2ccn(-c3ccc(F)cc3)n2)CC1`, the cytotoxicity at 10 µM was -1.34%.

For the compound `Cn1cc(C(=O)N2CCCC(Cc3nccs3)C2)cn1` (stereo unspecified), the cytotoxicity at 10 µM came out at 3.83%.

Regarding `CCc1nc(C2CCCN2CC(=O)NCCc2ccsc2)no1` (stereo unspecified), the cytotoxicity at 10 µM was -2.81%.

Turning to `CC(C)N1Cc2cccc(NCC(=O)N(C)C)c2C1`, the cytotoxicity at 10 µM was 6.05%.

As to `N#Cc1ccc(SCCCO)c(F)c1`, the cytotoxicity at 10 µM stood at 5.11%.

In the case of `CCS(=O)(=O)CC(=O)Nc1c(C)cnn1Cc1cc(F)ccc1F`, the cytotoxicity at 10 µM was -4.96%.

For `COc1ccc(-c2cc(C3=NC(=CN4CCN(C)CC4)NO3)[nH]n2)cc1`, the cytotoxicity at 10 µM was -17.8%.

For `CN1CCc2[nH]cnc2C12CCN(C(=O)CCc1cccs1)CC2`, the cytotoxicity at 10 µM is -1.19%.

As to `CC1CCCN(C(=O)c2cccc(CS(C)(=O)=O)c2)C1` (stereo unspecified), the cytotoxicity at 10 µM was -1.42%.

For `Cc1ccc(N2N=C(C(=O)N(C)Cc3ccco3)NCC2=O)cc1`, the cytotoxicity at 10 µM was 6.27%.

For the compound `O[C@@H]1C[C@@H](c2nc(-c3ccc(OC(F)(F)F)cc3)no2)N(CC2CC2)C1`, the cytotoxicity at 10 µM amounted to 1.32%.

With `COc1ccc(C(=O)N(C)Cc2nnc3ccccn23)c(OC)c1OC`, the cytotoxicity at 10 µM is -11.5%.

With `CC(C)c1noc(C[S+]([O-])CC(=O)Nc2ccc(F)c(F)c2)n1` (stereo unspecified), the cytotoxicity at 10 µM was -8.82%.

For the compound `CCc1nnc(CNC(=O)c2cc3c(nc2OC)CCC3)s1`, the cytotoxicity at 10 µM was 0.156%.

For `CN1CCC(Oc2ccc(NC(=O)c3ccccc3)cc2)CC1`, the cytotoxicity at 10 µM is -5.13%.

For `CCN(CC)CCn1cc(NC(=O)CNc2ccccc2OC)cn1`, the cytotoxicity at 10 µM was 6.19%.

With `Cc1cc(C(=O)NCc2ccc(N3CCCC(C(N)=O)C3)cc2)[nH]n1` (stereo unspecified), the cytotoxicity at 10 µM was 4.23%.

As for `COCC(=O)NC[C@]1(O)CN(Cc2ccc3c(c2)OCCO3)C[C@H]1O`, the cytotoxicity at 10 µM amounted to 1.88%.

In the case of `CC(C)(CO)Nc1cc(-c2ccccc2)ncn1`, the cytotoxicity at 10 µM is -7.8%.

As for `O=C(NCCN1CCOCC1)c1scnc1Cl`, the cytotoxicity at 10 µM is -2.09%.

In the case of `O=C(Cc1ccn[nH]1)N1CCc2cc(Br)sc2C1`, the cytotoxicity at 10 µM was determined as 4.42%.

Take `F[C@@H]1CN(CC2CC2)C[C@@H]1OCc1nc2ccccc2[nH]1`: the cytotoxicity at 10 µM is -1.34%.

Consider `CCc1n[nH]c(C2CN(C(=O)CCCn3cccn3)CCO2)n1` (stereo unspecified), for which the cytotoxicity at 10 µM is -6.69%.

With `Cc1ncnc2c1CCN(C(=O)Cc1cccc(F)c1)CC2`, the cytotoxicity at 10 µM was -5.95%.

Take `NC(=O)c1ccc(C(=O)N2CCCCC2C2OCCO2)cc1` (stereo unspecified): the cytotoxicity at 10 µM was -0.966%.

Turning to `O=C(Cc1c[nH]c2ncccc12)NCC(O)c1ccsc1` (stereo unspecified), the cytotoxicity at 10 µM turned out to be 5.46%.

With `COc1ccc(CC(=O)NC2(C)CCS(=O)(=O)C2)cc1F` (stereo unspecified), the cytotoxicity at 10 µM was found to be 2.05%.

On to `CC(=O)N1CCC[C@@H](NCc2cccc(F)c2)[C@@H]1c1ccc(C)s1`, for which the cytotoxicity at 10 µM is -24.2%.

Turning to `O=C1NC2(CCN(C(=O)c3ccc(Cl)cc3)CC2)CC1c1ccccc1` (stereo unspecified), the cytotoxicity at 10 µM is -12.2%.

Turning to `CCC(Nc1nc(C2CCCC2)nc2c1cnn2C)c1ccncc1` (stereo unspecified), the cytotoxicity at 10 µM was -39.6%.

`COCc1c(Br)cccc1NC(=O)N(C)CCO`: the cytotoxicity at 10 µM was -9.95%.

Turning to `CSCCCN(CCN1CCOCC1)Cc1ccco1`, the cytotoxicity at 10 µM was 8.05%.

In the case of `Cn1cccc1C(=O)N1C[C@@H]2C[C@@H](c3nc(C4CC4)cs3)O[C@@H]2C1`, the cytotoxicity at 10 µM is -113%.

As to `Cc1ccccc1CC1(CO)CCCN(c2ncccc2C#N)C1` (stereo unspecified), the cytotoxicity at 10 µM is -1.16%.

Consider `COCCN1CCOCC2(CCCN(Cc3ccc(C)o3)C2)C1` (stereo unspecified), for which the cytotoxicity at 10 µM was -5.58%.

Regarding `C[C@@H]1CN(c2cc(N3CCC(O)CC3)ncn2)C[C@@]1(O)C1CC1`, the cytotoxicity at 10 µM is -1.79%.

In the case of `Cn1nc(N2CCCC(C(=O)Nc3nc4ccccc4[nH]3)C2)ccc1=O` (stereo unspecified), the cytotoxicity at 10 µM is 1.08%.

For the compound `CN(C)C(=O)c1nnn(-c2ccc(Br)cc2)n1`, the cytotoxicity at 10 µM worked out at 7.5%.

Take `CCCN1C[C@H](NC(=O)c2cc(C)no2)[C@@H](c2ccc(OC)cc2)C1`: the cytotoxicity at 10 µM was -27.3%.

As for `Cc1nn(C)cc1-c1cc(-c2cn(C)nc2C)n(CC(=O)NC2CC2)n1`, the cytotoxicity at 10 µM is 4.46%.

Turning to `CC1(C(=O)NCc2cccnc2Oc2ccc(F)c(F)c2)CCCNC1` (stereo unspecified), the cytotoxicity at 10 µM is -0.37%.

In the case of `COc1ccc(CC(=O)N2CCCCC2Cn2cc(C)cn2)cc1F` (stereo unspecified), the cytotoxicity at 10 µM is -14.1%.

Regarding `CC(=O)N1CCN(C[C@H]2CC[C@@H](Cc3ccc4c(c3)OCO4)O2)CC1`, the cytotoxicity at 10 µM was -7.9%.

As for `CCOC(=O)CNC(=O)N1CCOC(CCc2ccccc2)C1` (stereo unspecified), the cytotoxicity at 10 µM is -4.41%.

Turning to `CCC1COC2(CCN(C(=O)c3ccco3)CC2)C1` (stereo unspecified), the cytotoxicity at 10 µM was -65.4%.

Turning to `COCc1nc(CNc2cccc(-c3nc(C)c(C)o3)c2)cs1`, the cytotoxicity at 10 µM stood at 5.11%.

Regarding `CNS(=O)(=O)CCNCC1(O)CCCN(CCC2CCCCC2)C1=O` (stereo unspecified), the cytotoxicity at 10 µM amounted to 0.28%.

`O=C1CC(NCc2cnc(-c3cccs3)nc2)CN1c1ccccc1` (stereo unspecified): the cytotoxicity at 10 µM came to 1.58%.

Regarding `Cc1oc(C)c(C(=O)N2CCN(Cc3cscn3)CC2)c1C`, the cytotoxicity at 10 µM was -10.6%.

On to `O=C(NCCC1CCCCO1)c1coc(COc2ccc(F)cc2)n1` (stereo unspecified), for which the cytotoxicity at 10 µM was found to be 1.1%.

For `CCc1nc(NC(=O)N(C)Cc2ccoc2)nn1C`, the cytotoxicity at 10 µM turned out to be 0.79%.

Regarding `COc1ccc(CN2CCC3(CC2)CCN(CC(C)C)C3=O)cc1`, the cytotoxicity at 10 µM stood at 3.17%.

For `CN(Cc1ccco1)Cc1cncc2c1CCN(S(C)(=O)=O)C2`, the cytotoxicity at 10 µM was 2.11%.

On to `Cc1cc(NCCc2nnc(N)s2)nc(-c2ccccc2)n1`, for which the cytotoxicity at 10 µM stood at 6.9%.

`CN1CCC(Nc2cc(Cl)ccc2OCC(F)(F)F)C1=O` (stereo unspecified): the cytotoxicity at 10 µM was -2.71%.

`COCC(=O)NCCSCCOc1cccc(Br)c1`: the cytotoxicity at 10 µM was -9.2%.

Regarding `Fc1cccc(-n2ccc(CN3CCCC3Cn3cccn3)n2)c1` (stereo unspecified), the cytotoxicity at 10 µM is -13.1%.

As to `CS(=O)(=O)c1cncnc1C1CCCNC1` (stereo unspecified), the cytotoxicity at 10 µM was -8.33%.

As to `CCCn1cc(CN2CCCC2c2nccc(CN(C)C)n2)cn1` (stereo unspecified), the cytotoxicity at 10 µM was 19.7%.

Turning to `CN(Cc1ccco1)Cc1ccccc1CNC(=O)c1cc[nH]n1`, the cytotoxicity at 10 µM is -8.11%.

On to `Cn1cc(C(=O)NCC2CCN(C(=O)NCC(F)(F)F)CC2)cn1`, for which the cytotoxicity at 10 µM is -3.68%.

Turning to `Cc1nc(C(C)NC(=O)c2cn(CCC3CCCCC3)nn2)n[nH]1` (stereo unspecified), the cytotoxicity at 10 µM was 9.21%.

For the compound `Cc1c(C(C)NCc2cnn(C)c2)cnn1-c1ccccc1` (stereo unspecified), the cytotoxicity at 10 µM was -5.78%.

Regarding `CCn1nc(C)cc1C(=O)N1C[C@H]2CCC[C@@]2(COc2ccccn2)C1`, the cytotoxicity at 10 µM is 0.529%.

On to `CN(Cc1ccccn1)C(=O)[C@H]1CO[C@H]2CCN(CC3CC3)C[C@H]2C1`, for which the cytotoxicity at 10 µM is -105%.

Turning to `O=C1CCCc2occ(C(=O)N3CCCC4(CCNC4)C3)c21` (stereo unspecified), the cytotoxicity at 10 µM is 9.15%.

Regarding `Cc1cc(NC(=O)Cn2ccccc2=O)n(C)n1`, the cytotoxicity at 10 µM was -7.32%.

Consider `CCN(CC)C1COc2c(cc(Br)c(C)c2Br)C1=O` (stereo unspecified), for which the cytotoxicity at 10 µM was 5.77%.

As for `CCN(C)C(=O)c1ccc(N2CCC(Oc3cccc(F)c3)CC2)nc1`, the cytotoxicity at 10 µM was -23.7%.

As to `NC(=O)c1ccc(C(=O)N(Cc2ccc(O)cc2)CC2CC2)cc1`, the cytotoxicity at 10 µM came out at 8.19%.

`O=C(CCOc1ccc(Cl)cc1)N1CCN(c2cnccn2)CC1`: the cytotoxicity at 10 µM is -2.65%.

For `CCn1nc(C)c(-c2cncn2Cc2ccccc2CN(C)C)c1C`, the cytotoxicity at 10 µM was found to be 12.4%.

With `CCC(CO)NCc1ccc(-c2ccc(F)cc2)o1` (stereo unspecified), the cytotoxicity at 10 µM is -5.67%.

For the compound `CCOC(=O)Cn1c(=O)nc(N)c2c(-c3ccc(OC)cc3)csc21`, the cytotoxicity at 10 µM is -33.2%.

Take `COc1ccccc1CCNC(=O)N(C)C(C)CS(C)(=O)=O` (stereo unspecified): the cytotoxicity at 10 µM is -48.8%.

Consider `CC(O)CN1CCC(CNCc2ccc(OC(F)(F)F)cc2)CC1` (stereo unspecified), for which the cytotoxicity at 10 µM was -13.6%.

Regarding `O=S(=O)(N1CCOCC1)N1CCOC(CCc2ccccc2)C1` (stereo unspecified), the cytotoxicity at 10 µM was -2.55%.

On to `CN(C)CCN(Cc1ccsc1)C(=O)C1=NNC(=O)CC1`, for which the cytotoxicity at 10 µM was determined as 6.62%.

As to `CNc1nc(C)c(C(=O)N2CCCCC2CCN2CCOCC2)s1` (stereo unspecified), the cytotoxicity at 10 µM is -2.06%.

With `CN1CCN2CCN(Cc3ccccc3Cn3cccn3)CC2C1` (stereo unspecified), the cytotoxicity at 10 µM is -133%.
